Read-outs that look alike come from different tables or passages of the source.
Legend:
α4β2-nAChR = α4β2-nAChR (Rattus norvegicus, UniProt P09483+P12390); test: [3H]epibatidine binding competition, heterologously expressed α4β2-nAChR; conditions: from Ki values
mice [1] = test: Mouse forced swim test; type: in vivo
human α4β2-nAChRs [2] = target: T1, human α4β2-nAChRs (Homo sapiens, UniProt P17787+P43681); test: 86Rb+ ion flux assay, SH-EP1 cells; type: cell-based; conditions: mixture of HS and LS α4β2-nAChRs
Procedure, shortened: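 Human α4β2-nAChRs stably expressed in SH-EP1 cells, as a mixture of high- and low-sensitivity forms. Agonist responses are expressed relative to a maximally efficacious concentration of the full agonist carbamylcholine. Inactivation of function is measured after a 10 min pre-exposure to test compound. Concentration-response curves are fitted by semi-logarithmic nonlinear regression.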

mice [3] = test: SmartCube automated behavioral signature; type: in vivo, mouse; conditions: i.p., 15 min before testing
[4] = 1 h incubation, starting concentration 1 μM; ref [16]; cited from earlier work
Ct-AChBP = Ct-AChBP (Capitella teleta, UniProt I6L8L2); test: biochemical; type: binding
human α4β2-nAChRs [5] = target: T1, human α4β2-nAChRs; conditions: cited from earlier work
[6] = Liver microsome stability, rat; type: in vitro ADME; conditions: rat liver microsomes, 1 h, 2 μM
[7] = Liver microsome stability, dog; type: in vitro ADME; conditions: dog liver microsomes, 1 h, 2 μM
[8] = Liver microsome stability, mouse; type: in vitro ADME; conditions: mouse liver microsomes, 1 h, 2 μM
[9] = Liver microsome stability, human; type: in vitro ADME; conditions: human liver microsomes, 1 h, 2 μM
[10] = intraperitoneally, 3 or 10 mg/kg

Structure (SMILES): FC(F)C[C@H]1C[C@@H]1c1cncc(OC[C@@H]2CCN2)c1.O=C(O)C(F)(F)F [compound 13, 3-[(2(S)-Azetidinyl)methoxy]-5-[(1S,2R)-2-(2,2-difluoroethyl)cyclopropyl]pyridine Trifluoroacetate]
- selectivity for α4β2- over α3β4-nAChRs (α4β2-nAChR): greater than 16000 fold
- effect in the forced swim test (mice [1]; [10]): no significant effect
- Agonism Hill slope (human α4β2-nAChRs [2]): 1.4±0.4
- Inactivation Hill Slope (human α4β2-nAChRs [2]): −1.1±0.3
- SmartCube behavioral signature (mice [3]): signature of activity suggesting potential antidepressant-like effect

Structure (SMILES): CNC(=O)OCC[C@H]1C[C@@H]1c1cncc(OC[C@@H]2CCN2)c1 [compound 6]
- tested compound remained unchanged [4]: 98%
- Ki (Ct-AChBP): 0.022 ± 0.003 µM
- SmartCube behavioral signature (mice [3]): signature of activity suggesting potential antidepressant-like effect

Structure (SMILES): CN1CCC[C@H]1c1cccnc1 [compound 1, nicotine, reference compound]
- Agonism Hill slope (human α4β2-nAChRs [5]): 1.0±0.1
- Inactivation Hill Slope (human α4β2-nAChRs [5]): −0.8±0.09

Structure (SMILES): CN[C@H]1CC[C@@H](c2ccc(Cl)c(Cl)c2)c2ccccc21 [sertraline, reference compound]
- effect on immobility in the forced swim test (mice [1]; positive control, 20 mg/kg): expected decrease in immobility

Structure (SMILES): FCC[C@H]1C[C@@H]1c1cncc(OC[C@@H]2CCN2)c1.O=C(O)C(F)(F)F [compound 12, 3-[(2(S)-Azetidinyl)methoxy]-5-[(1S,2R)-2-(2-fluoroethyl)cyclopropyl]pyridine Trifluoroacetate]
- selectivity for α4β2- over α3β4-nAChRs (α4β2-nAChR): greater than 16000 fold
- effect in the forced swim test (mice [1]; intraperitoneally or orally): antidepressant-like effect
- minimal dose with significant reduction in immobility (mice [1]; intraperitoneally or orally): 3 mg/kg
- compound remained unchanged [6]: no less than 98%
- compound remained unchanged [7]: no less than 98%
- compound remained unchanged [8]: no less than 98%
- Agonism Hill slope (human α4β2-nAChRs [2]): 1.3±0.5
- Inactivation Hill Slope (human α4β2-nAChRs [2]): −1.2±0.4
- compound remained unchanged [9]: no less than 98%
- SmartCube behavioral signature (mice [3]): signature of activity suggesting potential antidepressant-like effect

Structure (SMILES): OCC[C@H]1C[C@@H]1c1cncc(OC[C@@H]2CCN2)c1 [compound 5]
- Agonism Efficacy at HS (human α4β2-nAChRs [5]; HS α4β2-nAChR, extrapolated using sazetidine-A as full agonist, ref [16]): 92±6%
- Inactivation Efficacy (human α4β2-nAChRs [5]; mixture of HS and LS, ref [16]): 62±1%
- Agonism Hill slope (human α4β2-nAChRs [5]; ref [16]): 1.0±0.4
- Inactivation Hill Slope (human α4β2-nAChRs [5]; ref [16]): −1.4±0.2
- SmartCube behavioral signature (mice [3]): signature of activity suggesting potential antidepressant-like effect

Structure (SMILES): CC[C@H]1C[C@@H]1c1cncc(OC[C@@H]2CCN2)c1.O=C(O)C(F)(F)F [compound 10, 3-[(2(S)-Azetidinyl)methoxy]-5-((1S,2S)-2-ethylcyclopropyl)pyridine Trifluoroacetate]
- effect in the forced swim test (mice [1]; [10]): no significant effect
- Agonism Hill slope (human α4β2-nAChRs [2]): 1.1±0.2
- Inactivation Hill Slope (human α4β2-nAChRs [2]): −1.1±0.3
- SmartCube behavioral signature (mice [3]): signature of activity suggesting potential antidepressant-like effect

From PMC3464052 (Journal of medicinal chemistry, 2012)
